Experiments:
Format in all cases: functional
CCRF-CEM = assay: Growth inhibition of human CCRF-CEM cells at 10 uM after 48 hrs by coulter counter method; conditions: read-out: GI
Procedure, shortened: (§1)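 NCI 60-cell-line panel, single dose. Compound dissolved first in DMSO, then diluted in phosphate-buffered saline so that every final dilution held under 1% DMSO. Duplicate wells received cells at 6 × 10⁴ cells/ml. Controls held PBS/DMSO at the same dilution. Plates were incubated 48 h at 37 °C under 5% CO₂. Cells were then diluted 10-fold in saline and counted on a Coulter counter, with counts corrected for the dilution. Results are given as percent growth inhibition.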

HL-60(TB) = assay: Growth inhibition of human HL-60(TB) cells at 10 uM after 48 hrs by coulter counter method; conditions: HL-60, 48 h, read-out: GI
Procedure, shortened: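 Single-dose screen on the NCI 60-line panel (leukemia subpanel). Compound is dissolved in DMSO and diluted in PBS, with final DMSO below 1%. Duplicate wells hold 6 × 10⁴ cells/ml at 37 °C, 5% CO₂, for 48 h. Cells are counted by Coulter counter after 10-fold saline dilution. Read-out is percent growth versus PBS/DMSO controls, expressed as % growth inhibition.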

K562 = assay: Growth inhibition of human K562 cells at 10 uM after 48 hrs by coulter counter method; conditions: K562, 48 h, read-out: GI; procedure, shortened: as §1
MOLT-4 = assay: Growth inhibition of human MOLT4 cells at 10 uM after 48 hrs by coulter counter method; conditions: MOLT-4, 48 h, read-out: GI; procedure, shortened: as §1
RPMI-8226 = assay: Growth inhibition of human RPMI8226 cells at 10 uM after 48 hrs by coulter counter method; conditions: RPMI-8226, 48 h, read-out: GI; procedure, shortened: as §1
SR = assay: Growth inhibition of human SR cells at 10 uM after 48 hrs by coulter counter method; conditions: read-out: GI; procedure, shortened: as §1
A549 = assay: Growth inhibition of human A549 cells at 10 uM after 48 hrs by coulter counter method; conditions: A549, 48 h, read-out: GI; procedure, shortened: as §1
EKVX = assay: Growth inhibition of human EKVX cells at 10 uM after 48 hrs by coulter counter method; conditions: read-out: GI; procedure, shortened: as §1
NCI-H226 = assay: Growth inhibition of human NCI-H226 cells at 10 uM after 48 hrs by coulter counter method; conditions: NCI-H226, 48 h, read-out: GI; procedure, shortened: as §1
NCI-H23 = assay: Growth inhibition of human NCI-H23 cells at 10 uM after 48 hrs by coulter counter method; conditions: NCI-H23, 48 h, read-out: GI; procedure, shortened: as §1
NCI-H322M = assay: Growth inhibition of human NCI-H322M cells at 10 uM after 48 hrs by coulter counter method; conditions: read-out: GI; procedure, shortened: as §1
NCI-H522 = assay: Growth inhibition of human NCI-H522 cells at 10 uM after 48 hrs by coulter counter method; conditions: NCI-H522, 48 h, read-out: GI; procedure, shortened: as §1
HCT-116 = assay: Growth inhibition of human HCT116 cells at 10 uM after 48 hrs by coulter counter method; conditions: HCT-116, 48 h, read-out: GI; procedure, shortened: as §1
HCT-15 = assay: Growth inhibition of human HCT15 cells at 10 uM after 48 hrs by coulter counter method; conditions: HCT-15, 48 h, read-out: GI; procedure, shortened: as §1
HT-29 = assay: Growth inhibition of human HT-29 cells at 10 uM after 48 hrs by coulter counter method; conditions: HT-29, 48 h, read-out: GI; procedure, shortened: as §1
KM12 = assay: Growth inhibition of human KM12 cells at 10 uM after 48 hrs by coulter counter method; conditions: KM12, 48 h, read-out: GI; procedure, shortened: as §1
SF-268 = assay: Growth inhibition of human SF268 cells at 10 uM after 48 hrs by coulter counter method; conditions: SF-268, 48 h, read-out: GI; procedure, shortened: as §1
SF-295 = assay: Growth inhibition of human SF295 cells at 10 uM after 48 hrs by coulter counter method; conditions: SF-295, 48 h, read-out: GI; procedure, shortened: as §1
SNB-19 = assay: Growth inhibition of human SNB19 cells at 10 uM after 48 hrs by coulter counter method; conditions: SNB-19, 48 h, read-out: GI; procedure, shortened: as §1
SNB-75 = assay: Growth inhibition of human SNB75 cells at 10 uM after 48 hrs by coulter counter method; conditions: SNB-75, 48 h, read-out: GI; procedure, shortened: as §1
U-251 = assay: Growth inhibition of human U251 cells at 10 uM after 48 hrs by coulter counter method; conditions: U-251, 48 h, read-out: GI; procedure, shortened: as §1
LOX IMVI = assay: Growth inhibition of human LOXIMVI cells at 10 uM after 48 hrs by coulter counter method; conditions: read-out: GI; procedure, shortened: as §1
Malme-3M = assay: Growth inhibition of human MALME-3M cells at 10 uM after 48 hrs by coulter counter method; conditions: read-out: GI; procedure, shortened: as §1
M14 = assay: Growth inhibition of human M14 cells at 10 uM after 48 hrs by coulter counter method; conditions: M14, 48 h, read-out: GI; procedure, shortened: as §1
MDA-MB-435 = assay: Growth inhibition of human MDA-MB-435 cells at 10 uM after 48 hrs by coulter counter method; conditions: MDA-MB-435, 48 h, read-out: GI; procedure, shortened: as §1
SK-MEL-2 = assay: Growth inhibition of human SK-MEL-2 cells at 10 uM after 48 hrs by coulter counter method; conditions: SK-MEL-2, 48 h, read-out: GI; procedure, shortened: as §1
SK-MEL-28 = assay: Growth inhibition of human SK-MEL-28 cells at 10 uM after 48 hrs by coulter counter method; conditions: SK-MEL-28, 48 h, read-out: GI; procedure, shortened: as §1
SK-MEL-5 = assay: Growth inhibition of human SK-MEL-5 cells at 10 uM after 48 hrs by coulter counter method; conditions: SK-MEL-5, 48 h, read-out: GI; procedure, shortened: as §1
UACC-257 = assay: Growth inhibition of human UACC257 cells at 10 uM after 48 hrs by coulter counter method; conditions: UACC-257, 48 h, read-out: GI; procedure, shortened: as §1
UACC-62 = assay: Growth inhibition of human UACC62 cells at 10 uM after 48 hrs by coulter counter method; conditions: UACC-62, 48 h, read-out: GI; procedure, shortened: as §1
IGROV-1 = assay: Growth inhibition of human IGROV1 cells at 10 uM after 48 hrs by coulter counter method; conditions: IGROV-1, 48 h, read-out: GI; procedure, shortened: as §1
OVCAR-8 = assay: Growth inhibition of human OVCAR8 cells at 10 uM after 48 hrs by coulter counter method; conditions: OVCAR-8, 48 h, read-out: GI; procedure, shortened: as §1
NCI/ADR-RES = assay: Growth inhibition of human NCI/ADR-RES cells at 10 uM after 48 hrs by coulter counter method; conditions: read-out: GI; procedure, shortened: as §1
786-0 = assay: Growth inhibition of human 786-0 cells at 10 uM after 48 hrs by coulter counter method; conditions: 786-0, 48 h, read-out: GI; procedure, shortened: as §1
A498 = assay: Growth inhibition of human A498 cells at 10 uM after 48 hrs by coulter counter method; conditions: A498, 48 h, read-out: GI; procedure, shortened: as §1
ACHN = assay: Growth inhibition of human ACHN cells at 10 uM after 48 hrs by coulter counter method; conditions: read-out: GI; procedure, shortened: as §1
CAKI-1 = assay: Growth inhibition of human Caki1 cells at 10 uM after 48 hrs by coulter counter method; conditions: CAKI-1, 48 h, read-out: GI; procedure, shortened: as §1
SN12C = assay: Growth inhibition of human SN12C cells at 10 uM after 48 hrs by coulter counter method; conditions: read-out: GI; procedure, shortened: as §1
TK-10 = assay: Growth inhibition of human TK10 cells at 10 uM after 48 hrs by coulter counter method; conditions: TK-10, 48 h, read-out: GI; procedure, shortened: as §1
UO-31 = assay: Growth inhibition of human UO31 cells at 10 uM after 48 hrs by coulter counter method; conditions: UO-31, 48 h, read-out: GI; procedure, shortened: as §1
PC-3 = assay: Growth inhibition of human PC3 cells at 10 uM after 48 hrs by coulter counter method; conditions: PC-3, 48 h, read-out: GI; procedure, shortened: as §1
MCF7 = assay: Growth inhibition of human MCF7 cells at 10 uM after 48 hrs by coulter counter method; conditions: MCF7, 48 h, read-out: GI; procedure, shortened: as §1
BT-549 = assay: Growth inhibition of human BT549 cells at 10 uM after 48 hrs by coulter counter method; conditions: BT-549, 48 h, read-out: GI; procedure, shortened: as §1
T47D = assay: Growth inhibition of human T47D cells at 10 uM after 48 hrs by coulter counter method; conditions: read-out: GI; procedure, shortened: as §1
MDA-MB-468 = assay: Growth inhibition of human MDA-MB-468 cells at 10 uM after 48 hrs by coulter counter method; conditions: MDA-MB-468, 48 h, read-out: GI; procedure, shortened: as §1

Compound: NC1=CC(N)=NC2OC(c3ccccc3)=NN12 (stereo not given)
- inhibition of growth at 10 µM (CCRF-CEM): < 10%
- inhibition of growth at 10 µM (HL-60(TB)): 15.6%
- inhibition of growth at 10 µM (K562): < 10%
- inhibition of growth at 10 µM (MOLT-4): 10.4%
- inhibition of growth at 10 µM (RPMI-8226): < 10%
- inhibition of growth at 10 µM (SR): 10.4%
- inhibition of growth at 10 µM (A549): < 10%
- inhibition of growth at 10 µM (EKVX): < 10%
- inhibition of growth at 10 µM (NCI-H226): < 10%
- inhibition of growth at 10 µM (NCI-H23): < 10%
- inhibition of growth at 10 µM (NCI-H322M): < 10%
- inhibition of growth at 10 µM (NCI-H522): < 10%
- inhibition of growth at 10 µM (HCT-116): < 10%
- inhibition of growth at 10 µM (HCT-15): < 10%
- inhibition of growth at 10 µM (HT-29): < 10%
- inhibition of growth at 10 µM (KM12): < 10%
- inhibition of growth at 10 µM (SF-268): < 10%
- inhibition of growth at 10 µM (SF-295): 15.6%
- inhibition of growth at 10 µM (SNB-19): < 10%
- inhibition of growth at 10 µM (SNB-75): < 10%
- inhibition of growth at 10 µM (U-251): < 10%
- inhibition of growth at 10 µM (LOX IMVI): < 10%
- inhibition of growth at 10 µM (Malme-3M): < 10%
- inhibition of growth at 10 µM (M14): < 10%
- inhibition of growth at 10 µM (MDA-MB-435): < 10%
- inhibition of growth at 10 µM (SK-MEL-2): < 10%
- inhibition of growth at 10 µM (SK-MEL-28): < 10%
- inhibition of growth at 10 µM (SK-MEL-5): < 10%
- inhibition of growth at 10 µM (UACC-257): < 10%
- inhibition of growth at 10 µM (UACC-62): < 10%
- inhibition of growth at 10 µM (IGROV-1): < 10%
- inhibition of growth at 10 µM (OVCAR-8): < 10%
- inhibition of growth at 10 µM (NCI/ADR-RES): < 10%
- inhibition of growth at 10 µM (786-0): < 10%
- inhibition of growth at 10 µM (A498): < 10%
- inhibition of growth at 10 µM (ACHN): < 10%
- inhibition of growth at 10 µM (CAKI-1): < 10%
- inhibition of growth at 10 µM (SN12C): < 10%
- inhibition of growth at 10 µM (TK-10): < 10%
- inhibition of growth at 10 µM (UO-31): 27%
- inhibition of growth at 10 µM (PC-3): < 10%
- inhibition of growth at 10 µM (MCF7): < 10%
- inhibition of growth at 10 µM (BT-549): < 10%
- inhibition of growth at 10 µM (T47D): < 10%
- inhibition of growth at 10 µM (MDA-MB-468): < 10%

From ChEMBL document CHEMBL1926577, “Novel 1,3,4-heterodiazole analogues: synthesis and in-vitro antitumor activity” (2012)
